From PMC5548977 (ESMO Open, 2017)

Assays:
[1] = system: drug-resistant PDAC cells; details: cited from earlier work
advanced solid tumours = test: Anti-tumour activity, tumour response by CT; format: in vivo, human
How it was run: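 Adult patients with refractory advanced solid tumours got intravenous infusions on days 1, 8 and 15 of 28-day cycles, at 20–780 mg/m2. CT response assessment was done at baseline and every two cycles per RECIST V.1.1. Disease control was defined as CR, PR or SD. Evaluable patients had at least one response assessment. Treatment continued until confirmed PD. Analysis was descriptive.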

[2] = system: metastatic osteosarcoma cells; details: ex vivo lung metastases model; cited from earlier work
[3] = Pharmacokinetics: total ruthenium in plasma by ICP-MS, cycle 1; format: in vivo, human
How it was run: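 Cycle 1 plasma was taken on days 1, 2 and 8, pre-infusion and at 15 min, 30 min, 1, 2, 4, 6–8, 10–12 and 24 hours post-infusion, plus pre-dose day 8. Total ruthenium (free and bound) was measured by ICP-MS. Drug was reconstituted in normal saline and given intravenously over 30 min (<500 mL) or 60–90 min (>500 mL). Parameters were derived from concentration–time data and summarised descriptively.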

[4] = system: patients with advanced solid tumours; test: Phase I dose-escalation study: adverse events, dose-limiting toxicities, MTD; format: in vivo, human
How it was run: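 Dosing was intravenous on days 1, 8 and 15 every 28 days, with dose by BSA (actual weight) recalculated each cycle. Escalation started at 20 mg/m2 with one patient per level, doubling until ≥grade 2 toxicity, then 3+3, across nine cohorts up to 780 mg/m2, with an expansion cohort at MTD. Dexamethasone 10 mg IV plus IV 5-HT antagonist premedication was recommended. AEs/DLTs were graded by NCI CTCAE V.3.0 and followed 30 days post-treatment.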

GRP78 = details: tumour cells; independent preclinical studies; cited from earlier work
[5] = in vitro, combination with different classes of cancer drugs; ref 23 24; cited from earlier work
[6] = ref 9 10, cited from earlier work
[7] = 10 patients with disease control
[8] = efficacy-evaluable population (n=38)

[Cl][Ru-]([Cl])([Cl])[Cl].[Na+].c1ccc2[nH]ncc2c1.c1ccc2[nH]ncc2c1 [IT-139, sodium trans-(tetrachlorobis(1H-indazole)ruthenate(III))]
effect on GRP78 chemoresistance ([1]; PDAC model): inhibits GRP78 chemoresistance | sensitivity to cytotoxic drugs ([1]; in combination with gemcitabine, drug-resistant PDAC cells): sensitivity to cytotoxic drugs was restored | patients with target lesion size reductions (advanced solid tumours; 8 of 38 efficacy-evaluable patients): 21% | median duration of disease control (advanced solid tumours; [7]): 9 weeks | range of duration of disease control (advanced solid tumours; [7]): 1–98 weeks | duration of SD from initiation of therapy until PD (advanced solid tumours; carcinoid patient continued on compassionate use protocol): 54 weeks | number of patients with PR (advanced solid tumours; [8]): 1 | number of patients with SD (advanced solid tumours; [8]): 9 | disease control in patients with carcinoid neuroendocrine tumours (advanced solid tumours; one PR and two SDs): three of five patients had disease control | single-agent anti-tumour activity (advanced solid tumours; weekly i.v. days 1, 8 and 15 of every 28-day cycle): modest anti-tumour activity | tumour burden [2]: decrease in tumour burden after treatment | mean half-life (t1/2) ([3]; across dose levels, may not represent true terminal half-life): 113 h | pharmacokinetic linearity ([3]; across the dose range evaluated (20-780 mg/m^2)): first-order linear pharmacokinetics | dose dependence of PK parameters ([3]; in vivo): increased proportionally with dose | mean total clearance (CLtotal) ([3]; in vivo): 164 mL/h | percentage of the administered dose excreted in the urine (mean) ([3]; in vivo): 1.14% | Any adverse event, patients ([4]; 20 mg/m^2 (n=1)): 1 | Maximum severity of adverse event Grade 1, patients ([4]; 20 mg/m^2 (n=1)): 1 | Related adverse event (related to study drug as assessed by the investigator), patients ([4]; 20 mg/m^2 (n=1)): 1 | Any adverse event, patients ([4]; 40 mg/m^2 (n=1)): 1 | Maximum severity of adverse event Grade 2, patients ([4]; 40 mg/m^2 (n=1)): 1 | Related adverse event (related to study drug as assessed by the investigator), patients ([4]; 40 mg/m^2 (n=1)): 1 | Any adverse event, patients ([4]; 80 mg/m^2 (n=1)): 1 | Maximum severity of adverse event Grade 1, patients ([4]; 80 mg/m^2 (n=1)): 1 | Related adverse event (related to study drug as assessed by the investigator), patients ([4]; 80 mg/m^2 (n=1)): 1 | Any adverse event, patients ([4]; 160 mg/m^2 (n=1)): 1 | Maximum severity of adverse event Grade 1, patients ([4]; 160 mg/m^2 (n=1)): 1 | Related adverse event (related to study drug as assessed by the investigator), patients ([4]; 160 mg/m^2 (n=1)): 1 | Any serious adverse event, patients ([4]; 320 mg/m^2 (n=7)): 4 | Discontinued treatment due to adverse event, patients ([4]; 320 mg/m^2 (n=7)): 1 | Maximum severity of adverse event Grade 1, patients ([4]; 320 mg/m^2 (n=7)): 1 | Maximum severity of adverse event Grade 2, patients ([4]; 320 mg/m^2 (n=7)): 3 | Maximum severity of adverse event Grade 3, patients ([4]; 320 mg/m^2 (n=7)): 3 | Maximum severity of adverse event ≥ Grade 3, patients ([4]; 320 mg/m^2 (n=7)): 3 | Related adverse event (related to study drug as assessed by the investigator), patients ([4]; 320 mg/m^2 (n=7)): 7 | Related serious adverse event, patients ([4]; 320 mg/m^2 (n=7)): 1 | Any adverse event, patients ([4]; 420 mg/m^2 (n=5)): 5 | Any serious adverse event, patients ([4]; 420 mg/m^2 (n=5)): 1 | Discontinued treatment due to adverse event, patients ([4]; 420 mg/m^2 (n=5)): 2 | Maximum severity of adverse event Grade 1, patients ([4]; 420 mg/m^2 (n=5)): 1 | Maximum severity of adverse event Grade 2, patients ([4]; 420 mg/m^2 (n=5)): 2 | Maximum severity of adverse event Grade 3, patients ([4]; 420 mg/m^2 (n=5)): 2 | Maximum severity of adverse event ≥ Grade 3, patients ([4]; 420 mg/m^2 (n=5)): 2 | Related adverse event (related to study drug as assessed by the investigator), patients ([4]; 420 mg/m^2 (n=5)): 4 | Any adverse event, patients ([4]; 500 mg/m^2 (n=3)): 3 | Maximum severity of adverse event Grade 1, patients ([4]; 500 mg/m^2 (n=3)): 1 | Maximum severity of adverse event Grade 2, patients ([4]; 500 mg/m^2 (n=3)): 2 | Related adverse event (related to study drug as assessed by the investigator), patients ([4]; 500 mg/m^2 (n=3)): 2 | Any serious adverse event, patients ([4]; 625 mg/m^2 (n=18)): 6 | Discontinued treatment due to adverse event, patients ([4]; 625 mg/m^2 (n=18)): 2 | Maximum severity of adverse event Grade 1, patients ([4]; 625 mg/m^2 (n=18)): 4 | Maximum severity of adverse event Grade 2, patients ([4]; 625 mg/m^2 (n=18)): 4 | Maximum severity of adverse event Grade 3, patients ([4]; 625 mg/m^2 (n=18)): 9 | Maximum severity of adverse event Grade 5, patients ([4]; 625 mg/m^2 (n=18)): 1 | Maximum severity of adverse event ≥ Grade 3, patients ([4]; 625 mg/m^2 (n=18)): 10 | Related serious adverse event, patients ([4]; 625 mg/m^2 (n=18)): 1 | duration of QTc prolongation after infusion ([4]; 780 mg/m^2): up to 10 hours | Any adverse event, patients ([4]; 780 mg/m^2 (n=9)): 9 | Any serious adverse event, patients ([4]; 780 mg/m^2 (n=9)): 4 | Maximum severity of adverse event Grade 1, patients ([4]; 780 mg/m^2 (n=9)): 1 | Maximum severity of adverse event Grade 2, patients ([4]; 780 mg/m^2 (n=9)): 4 | Maximum severity of adverse event Grade 3, patients ([4]; 780 mg/m^2 (n=9)): 3 | Maximum severity of adverse event Grade 5, patients ([4]; 780 mg/m^2 (n=9)): 1 | Maximum severity of adverse event ≥ Grade 3, patients ([4]; 780 mg/m^2 (n=9)): 4 | Related adverse event (related to study drug as assessed by the investigator), patients ([4]; 780 mg/m^2 (n=9)): 9 | Related serious adverse event, patients ([4]; 780 mg/m^2 (n=9)): 2 | overall tolerability ([4]; 20 to 780 mg/m^2): well tolerated | cumulative toxicity ([4]; across dose levels): no evidence of cumulative toxicity | drug-related renal toxicity ([4]; all dose levels): no evidence of drug-related renal toxicity | MTD (maximum-tolerated dose) ([4]; i.v. infusion days 1, 8 and 15 every 28 days): 625 mg/m^2 | effect on platelets or white blood cells ([4]; in vivo): no effect on platelets or white blood cells | patients with an AE that led to treatment discontinuation ([4]; n=46, all dose levels): 11% | PR prolongation ([4]; no control group, chance effect not excluded): evidence for PR prolongation | Creatine clearance ([4]; over time, all dose levels): stable over time and across all dose levels | serum discolouration at blood draw ([4]; three patients (four blood draws), without any clinical correlates): discoloured serum, green in colour | Any serious adverse event, patients ([4]; total patients (n=46)): 15 | Discontinued treatment due to adverse event, patients ([4]; total patients (n=46)): 5 | Maximum severity of adverse event Grade 1, patients ([4]; total patients (n=46)): 11 | Maximum severity of adverse event Grade 5, patients ([4]; total patients (n=46)): 2 | Maximum severity of adverse event ≥ Grade 3, patients ([4]; total patients (n=46)): 19 | Related serious adverse event, patients ([4]; total patients (n=46)): 4 | effect on stress induction of GRP78 (GRP78): suppressing the stress induction of GRP78 in tumour cells | synergy in combination [5]: marked synergy

imidazolium-(trans-DMSO-imidazole-tetrachlororuthenate) [NAMI-A]
tolerability ([6]; monotherapy, clinic trials): moderately tolerated | activity in combination ([6]; phase I/II combination study with gemcitabine): less activity in combination than with gemcitabine therapy alone
